Tested on: MS2 coat protein
Test: apparent Kd, MS2 coat protein; higher = weaker binding; RNA-MaP array; FMN 200 µM where present
In short: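 Designs on Illumina sequencing-chip clusters, transcribed by stalled E. coli RNA polymerase, were exposed to SNAP-549-labelled MS2 coat protein in doubling steps from 0.7 or 1.5 nM up to 3 µM, without and then with constant ligand. The buffer held 100 mM Tris-HCl pH 7.5, 80 mM KCl, 4 mM MgCl2, BSA, DTT, yeast tRNA and Tween-20. Apparent Kd values are medians of filtered per-cluster binding-curve fits to green signal normalised to red-channel RNA signal and control-cluster median Fmax.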

[1] = designed as: OFF switch for flavin mononucleotide, no ligand
[2] = ligand present: flavin mononucleotide, designed as: OFF switch for flavin mononucleotide
[3] = designed as: ON switch for flavin mononucleotide, no ligand
[4] = ligand present: flavin mononucleotide, designed as: ON switch for flavin mononucleotide

Row | Sequence | apparent Kd [1] | apparent Kd [2] | apparent Kd [3] | apparent Kd [4]
1 | GGUUAUUGCAAGGAUAUGCUUUUUUUUGAUAUUGCAGAAGGUGCAACAUGAGGAUCACCCAUGUUGGAUGGGUU | 119 nM | 162 nM |  | 
2 | GGUCCAUAAUGAGGAUAUGGCACCUUAUUGGUGCCAGAAGGCAUGUCUAUAGACAUGAGGAUCACCCAUGUAAUAAAUUGGACC |  |  | 435 nM | 43.3 nM
3 | AAUUGGAUGCAGAAGGCAUGGACGACUCGUCACAUUAACAUGAGGAUCACCCAUGUCAAAAUACAUGAGGAUAUGCAUCCUAAA |  |  | 140 nM | 12 nM
4 | AAGCGGGUCUUCAGGGUAAUGAACAUGAGGAUCACCCAUGUGCAGGAUAUGACGGAUCCGCACCGUCAGAAGGGCACUAAGUAC | 24.6 nM | 69.9 nM |  | 
5 | AACAGUAGAGGAUAUACAUGAGGAUCACCCAUGUGAUAUUUACGUGGCGUACCACGAAGUAGAAGGCUACUGGA | 30.7 nM | 265 nM |  | 
6 | GGUCCAUCAUGAGGAUAUGGCACCUUAUUUGUGCCAGAAGGCAUGUCGAUAGACAUGAGGAUCACCCAUGUAAUAAAUUGGACC |  |  | 1430 nM | 104 nM
7 | GAGCGCUGUCAAGGAUAUCCGAAAAGAAAAUAAGGAGAAGGUGACAUGAGGAUCACCCAUGUGCACUGGGUGGACGCGCGCUCC | 459 nM | 256 nM |  | 
8 | UGGUAGUCAGGAUAUACGAACAUGUCGCCAGAUGUCAAGGUACAUGAGGAUCACCCAUGUAGAAGGGACUAGAA | 44.5 nM | 48.2 nM |  | 
9 | UACGGACAUGAGGAUCACCCAUGUGAGGAUAUCGGUACCGAUAGCAUAAUAUACUCGGCGAGAAGGCACAGCGU | 30 nM | 31.8 nM |  | 
10 | UGGUACUAGGGAGGAUAUGGGAAGAUACAUGAGGAUCACCCAUGUUUAAUAAUGCCGAGAGGCAACUAGAAGGCCCUAGUACCU |  |  | 253 nM | 13.9 nM
11 | UGGUACUAGGGAGGAUAUGGGAAGAUACAUGAGGAUCACCCAUGUUUAAGAAUGCCGAGAGGCAACUAGAAGGCCCUAGUACCC |  |  | 430 nM | 19.1 nM
12 | AGGGUACAUGAGGAUCACCCAUGUGGGUCGGUCGCAGGAUAUGCCCGUGGGCGCUGGCGGGCAGAAGGGUGCCGAA |  |  | 313 nM | 45 nM
13 | AUCCGGCGUGUAGGAUAUGGAAAAGAAAAGGAUCCAGAAGGACAUGAGGAUCACCCAUGUACAUGUAAACAGUCAUCACCGGAA | 36.2 nM | 58.9 nM |  | 
14 | UGUCAUAUAUAGAAGGGUAGUAGGGAUUUACAUGAGGAUCACCCAUGUAUUAUAGGAUAUGUGUAUAGUUUUUAUUCAAGUUUA | 24.7 nM | 18.8 nM |  | 
15 | AUUUUACAUGAGGAUCACCCAUGUUUUGGCGGGUCAGGAUAUAGAUCGGAUGAGUUCUGGCUAGAAGGGACAUGUA |  |  | 54 nM | 106 nM
16 | AGCAUGUUUGGGUAACCUGGCACAUGAGGAUCACCCAUGUGACAGGAUAUCGACGUAGAUGGCGACGAGAAGGGUCCGAUGGGU | 5.78 nM | 7.01 nM |  | 
17 | GUUAUUGACAAGAAGGCAUACAUGAGGAUCACCCAUGUUCUACAUGGAUAAUGAGGAUAUUGCCAAUACAUGAGGAUCACCCAG | 68.3 nM | 77.5 nM |  | 
18 | GGUACUCAAAGAGUACCAAUACGAACAUGAGGAUCACCCAUGUAGGAUAUGCUACUCAAAGAGUAGCAGAAGGAUAUGUGCUUA | 16.9 nM | 15.3 nM |  | 
19 | CUUUUGUGAGGAUAUCAGUAGUAAUAUAAUAGUAUUACUACUGAGAAGGCACAUGAGGAUCACCCAUGUUCCUC | 27.4 nM | 50.3 nM |  | 
20 | UGGUACUAGGGAGGAUAUGGGAAGAUACAUGAGGAUCACCCAUGUUUAAGAAUGCCAAGAGGCAACUAGAAGGCCCUAGUACCU |  |  | 384 nM | 17.8 nM
21 | CUGAUGUUAGGAUAUCAGGCACCCGCCACUGGCAGGGCGCAUGAGAAGGGACAUGAGGAUCACCCAUGUAGUAA | 25.2 nM | 60.1 nM |  | 
22 | UGUCGGAGCAGAGGAUAUUACAUGAGGAUCACCCAUGUGUGAACCAAUAGCUGGAAACAGCAAUGUAAGAAGGCUGCUCCGACA | 58.4 nM | 29.2 nM |  | 
23 | CAUGUCCUCACAGGAUAUGCUGGACUUUGUCCAGCAGAAGGGUGAUAACAUGAGGAUCACCCAUGUGGACAUGAUAUAUUUAAU |  |  | 111 nM | 568 nM

Source: the EternaBench riboswitch data
